According to ChEMBL document CHEMBL3739264, “Synthesis and bio-evaluation of novel quinolino-stilbene derivatives as potential anticancer agents” (Bioorg Med Chem, 2015):
Calls of active or inactive are those of the source. The rule behind the calls is not given here.

What was measured:
MDA-MB-231 = assay: Antiproliferative activity against human MDA-MB-231 cells after 72 hrs by SRB assay; format: functional, cell-based; settings: MDA-MB-231, 72 h
Outline: (§1)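 Cells seeded at 4,000-5,000/well for 16 h, then exposed 72 h to serial dilutions of compound in DMSO; sham DMSO as 100% and TCA-treated wells as 0%. Fixed in 10% TCA at 4°C for 1 h, stained with 0.4% SRB for 30 min, dye solubilised in 10 mmol Tris pH 10.5, read at 540 nm. IC50 from sigmoidal dose-response curves; two biological replicates, four technical each.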

MDA-MB-468 [1] = assay: Antiproliferative activity against human MDA-MB-468 cells after 72 hrs by SRB assay; format: functional, cell-based; settings: MDA-MB-468, 72 h; outline: as §1
HeLa = assay: Antiproliferative activity against human HeLa cells after 72 hrs by SRB assay; format: functional, cell-based; outline: as §1
[2] = Antiproliferative activity against human 184B5 cells after 72 hrs by SRB assay; format: cell-based; settings: 184B5, 72 h; outline: as §1
MCF7 = assay: Antiproliferative activity against human MCF7 cells after 72 hrs by SRB assay; format: functional, cell-based; settings: MCF7, 72 h
Outline: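 Cells seeded at 4,000-5,000/well for 16 h, then exposed 72 h to serial dilutions of compound in DMSO; sham DMSO as 100% and TCA-treated wells as 0%. IC50 from sigmoidal dose-response curves; two biological replicates, four technical each.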

Tubulin (Homo sapiens) = Tubulin (Homo sapiens) (UniProt P68371+Q9H4B7+P0DPH7+P68366+Q13509+Q71U36+P04350+Q3ZCM7+P07437+P68363+Q9BQE3+Q6PEY2+Q13885+Q9BVA1+Q9BUF5); settings: 5 uM
MDA-MB-468 [3] = assay: Cell cycle arrest in human MDA-MB-468 cells assessed as accumulation at G2/M phase at 1 uM after 48 hrs by flow cytometry analysis relative to control; format: functional
Outline: (§2)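 Cells seeded overnight at about 1 × 10^6 per plate, treated next morning, and harvested at set times. Fixed in 75% ethanol at -20°C for 12-24 h, then stained 1 h in PBS with 0.3% NP-40, 100 µg/ml RNase A and 100 µg/ml propidium iodide. Phase distribution read from DNA content by flow cytometry against sham-treated cells.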

MDA-MB-468 [4] = assay: Cell cycle arrest in human MDA-MB-468 cells assessed as accumulation at G0-G1 phase at 1 uM after 24 hrs by flow cytometry analysis relative to control; format: functional; outline: as §2
MDA-MB-468 [5] = assay: Cell cycle arrest in human MDA-MB-468 cells assessed as accumulation at sub-G1 phase at 1 uM after 24 hrs by flow cytometry analysis relative to control; format: functional; outline: as §2
MDA-MB-468 [6] = assay: Cell cycle arrest in human MDA-MB-468 cells assessed as accumulation at G0-G1 phase at 1 uM after 48 hrs by flow cytometry analysis relative to control; format: functional; outline: as §2
MDA-MB-468 [7] = assay: Cell cycle arrest in human MDA-MB-468 cells assessed as accumulation at G0-G1 phase at 1 uM after 72 hrs by flow cytometry analysis relative to control; format: functional; outline: as §2
MDA-MB-468 [8] = assay: Cell cycle arrest in human MDA-MB-468 cells assessed as accumulation at sub-G1 phase at 1 uM after 72 hrs by flow cytometry analysis relative to control; format: functional; outline: as §2
MDA-MB-468 [9] = assay: Cell cycle arrest in human MDA-MB-468 cells assessed as accumulation at S phase at 1 uM after 24 hrs by flow cytometry analysis relative to control; format: functional; outline: as §2
MDA-MB-468 [10] = assay: Induction of DNA damage in human MDA-MB-468 cells at 1 uM after 24 hrs by immunostaining; format: functional, cell-based
Outline: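 γH2A.X (phospho-Ser139) immunostaining, with HeLa at 6 µM for 24 or 48 h and MDA-MB468 at 1 µM. Cells on coverslips fixed and permeabilized in ice-cold methanol at -20°C. Blocked in 1% FBS, primary antibody 1:200 overnight at 4°C, then fluorophore-conjugated secondary 1 h. DNA counterstained with DRAQ5.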

MDA-MB-468 [11] = assay: Cell cycle arrest in human MDA-MB-468 cells assessed as accumulation at S phase at 1 uM after 12 hrs by flow cytometry analysis relative to control; format: functional; outline: as §2
MDA-MB-468 [12] = assay: Cell cycle arrest in human MDA-MB-468 cells assessed as accumulation at G2/M phase at 1 uM after 72 hrs by flow cytometry analysis relative to control; format: functional; outline: as §2
MDA-MB-468 [13] = assay: Cell cycle arrest in human MDA-MB-468 cells assessed as accumulation at S phase at 1 uM after 72 hrs by flow cytometry analysis relative to control; format: functional; outline: as §2
MDA-MB-468 [14] = assay: Cell cycle arrest in human MDA-MB-468 cells assessed as accumulation at G2/M phase at 1 uM after 12 hrs by flow cytometry analysis relative to control; format: functional; outline: as §2
MDA-MB-468 [15] = assay: Cell cycle arrest in human MDA-MB-468 cells assessed as accumulation at sub-G1 phase at 1 uM after 48 hrs by flow cytometry analysis relative to control; format: functional; outline: as §2
MDA-MB-468 [16] = assay: Cell cycle arrest in human MDA-MB-468 cells assessed as accumulation at S phase at 1 uM after 48 hrs by flow cytometry analysis relative to control; format: functional; outline: as §2
MDA-MB-468 [17] = assay: Cell cycle arrest in human MDA-MB-468 cells assessed as accumulation at sub-G1 phase at 1 uM after 12 hrs by flow cytometry analysis relative to control; format: functional; outline: as §2
MDA-MB-468 [18] = assay: Cell cycle arrest in human MDA-MB-468 cells assessed as accumulation at G2/M phase at 1 uM after 24 hrs by flow cytometry analysis relative to control; format: functional; outline: as §2
MDA-MB-468 [19] = assay: Cell cycle arrest in human MDA-MB-468 cells assessed as accumulation at G0-G1 phase at 1 uM after 12 hrs by flow cytometry analysis relative to control; format: functional; outline: as §2

Structure (SMILES) | IC50 (MDA-MB-231) [µM] | IC50 (MDA-MB-468 [1]) [µM] | IC50 (HeLa) [µM] | IC50 [2] [µM] | IC50 (MCF7) [µM] | also measured
CC[C@@]1(O)C(=O)OCc2c1cc1n(c2=O)Cc2cc3ccccc3nc2-1 [CAMPTOTHECIN] | 0.00577 | 0.0148 | 0.00613 | 0.00496 |  | 
FC(F)(F)c1ccc(/C=C\c2cc3ccccc3nc2Cl)cc1 | 5.36 | 7.38 | 4.22 | 7.94 | 4.26 | 
COC(=O)Nc1nc2cc(C(=O)c3cccs3)ccc2[nH]1 |  |  |  |  |  | inhibition (Tubulin (Homo sapiens)): Active
COc1ccc2nc(Cl)c(/C=C\c3ccc(C(F)(F)F)cc3C(F)(F)F)cc2c1 | > 50 | > 50 | > 50 | > 50 | > 50 | 
FC(F)(F)c1cccc(/C=C/c2cc3ccccc3nc2Cl)c1 | 45 | 24 | 20.3 | 24.7 | 24.4 | 
COc1ccc2nc(Cl)c(/C=C\c3cc(C(F)(F)F)cc(C(F)(F)F)c3)cc2c1 | 4.47 | 5.79 | 4.14 | 7.97 | 4.7 | 
CCN(CC)CCCC(C)Nc1ccnc2cc(Cl)ccc12 (stereo not drawn) [CHLOROQUINE] | 36.5 | 19.9 | 30 | 63.1 |  | 
COc1ccc2nc(Cl)c(/C=C\c3ccc(F)cc3)cc2c1 | 11.4 | 15.2 | 9.67 | 19.2 | 8.97 | 
FC(F)(F)c1ccc(/C=C\c2cc3ccc(Cl)cc3nc2Cl)cc1 | 13.6 | 16.1 | 12.6 | 26.4 | 6.45 | 
FC(F)(F)c1ccc(/C=C\c2cc3ccccc3nc2Cl)c(C(F)(F)F)c1 | 41.8 |  | 35.9 |  | 10.5 | 
Fc1ccc(/C=C\c2cc3ccccc3nc2Cl)cc1 | 24 | 5.29 | 24.9 | 35.7 | 20.3 | 
COc1ccc2nc(Cl)c(/C=C/c3ccc(F)cc3)cc2c1 | 11 | 14.8 | > 50 | 9.74 | 14.1 | 
FC(F)(F)c1cccc(/C=C\c2cc3cc4c(cc3nc2Cl)OCO4)c1 | 26 | > 50 | 20.1 | 17 | 18.9 | 
Fc1ccc(/C=C/c2cc3ccccc3nc2Cl)cc1 | > 50 | 0.12 | > 50 | 38.5 | 15.1 | Activity (MDA-MB-468 [3]): 15%; Activity (MDA-MB-468 [4]): 23.1%; Activity (MDA-MB-468 [5]): 13.7%; Activity (MDA-MB-468 [6]): 21.8%; Activity (MDA-MB-468 [7]): 16.1%; Activity (MDA-MB-468 [8]): 65%; Activity (MDA-MB-468 [9]): 41.7%; Activity (MDA-MB-468 [10]): Active; Activity (MDA-MB-468 [11]): 34.5%; Activity (MDA-MB-468 [12]): 6.7%; Activity (MDA-MB-468 [13]): 11.4%; Activity (MDA-MB-468 [14]): 21.9%; Activity (MDA-MB-468 [15]): 40.6%; Activity (MDA-MB-468 [16]): 22%; Activity (MDA-MB-468 [17]): 5%; Activity (MDA-MB-468 [18]): 20.2%; Activity (MDA-MB-468 [19]): 37%
COc1ccc2nc(Cl)c(/C=C\c3ccc(C(F)(F)F)cc3)cc2c1 | 22.8 | 22.7 | 16.2 | 40 | 12.4 | 
COc1ccc2nc(Cl)c(/C=C/c3ccc(C(F)(F)F)cc3)cc2c1 | 48.8 | > 50 | > 50 | 33.5 | 47 | 
FC(F)(F)c1cc(/C=C\c2cc3ccccc3nc2Cl)cc(C(F)(F)F)c1 | 10.1 | 10.5 | 6.78 | 13.7 | 7.46 | 
CC(=O)O[C@H]1C(=O)[C@@]2(C)[C@H]([C@H](OC(=O)c3ccccc3)[C@]3(O)C[C@H](OC(=O)[C@H](O)[C@@H](NC(=O)c4ccccc4)c4ccccc4)C(C)=C1C3(C)C)[C@]1(OC(C)=O)CO[C@@H]1C[C@@H]2O [PACLITAXEL] | 0.00256 | 0.00387 | 0.00229 | 0.00232 |  | 
Fc1ccc(/C=C\c2cc3ccc(Cl)cc3nc2Cl)cc1 | 42.6 | 10.9 | 38.6 | 26.9 | 16.9 | 
COc1ccc2nc(Cl)c(/C=C\c3ccccc3C(F)(F)F)cc2c1 | 2.77 | 4.98 | 2.6 | 5.31 | 4.47 | 
FC(F)(F)c1cc(/C=C\c2cc3ccc(Cl)cc3nc2Cl)cc(C(F)(F)F)c1 | > 50 | > 50 | 41.4 | 43 | 41.7 | 
FC(F)(F)c1cc(/C=C\c2cc3cc4c(cc3nc2Cl)OCO4)cc(C(F)(F)F)c1 | > 50 | > 50 | > 50 | > 50 | > 50 | 
COc1ccc2nc(Cl)c(/C=C\c3cccc(C(F)(F)F)c3)cc2c1 | 3.28 | 3.91 | 3.03 | 5.58 | 2.78 | 
